# High-throughput results: PubChem BioAssay, several laboratories
# NF-kB expr up: activators of NF-kB expression in neurons, primary screen, cell-based, HTS; fold change at 12.5 µM; human neuronal cells, NF-kB reporter expression; active compounds read high; actives 1.6% (n = 190,000); in the data active = fold change above about 3.3
# FLuc stim CS: FLuc activators, initial screening, artefact control for FLuc-dependent activation tests, biochemical, ATPlite luminescence | Luciferin 4-monooxygenase (Photinus pyralis), P08659 | ATPlite luciferase biochemical, 10 min; 0 = ATP-free wells, 1 = DMSO control | activation factor at 10 µM | 200,000 tested, under 10 active;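 active = luciferase activation factor, scaled between plate controls, of at least 2 with compound at 10 µM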
# Target sequence (P08659 whole entry, looked up): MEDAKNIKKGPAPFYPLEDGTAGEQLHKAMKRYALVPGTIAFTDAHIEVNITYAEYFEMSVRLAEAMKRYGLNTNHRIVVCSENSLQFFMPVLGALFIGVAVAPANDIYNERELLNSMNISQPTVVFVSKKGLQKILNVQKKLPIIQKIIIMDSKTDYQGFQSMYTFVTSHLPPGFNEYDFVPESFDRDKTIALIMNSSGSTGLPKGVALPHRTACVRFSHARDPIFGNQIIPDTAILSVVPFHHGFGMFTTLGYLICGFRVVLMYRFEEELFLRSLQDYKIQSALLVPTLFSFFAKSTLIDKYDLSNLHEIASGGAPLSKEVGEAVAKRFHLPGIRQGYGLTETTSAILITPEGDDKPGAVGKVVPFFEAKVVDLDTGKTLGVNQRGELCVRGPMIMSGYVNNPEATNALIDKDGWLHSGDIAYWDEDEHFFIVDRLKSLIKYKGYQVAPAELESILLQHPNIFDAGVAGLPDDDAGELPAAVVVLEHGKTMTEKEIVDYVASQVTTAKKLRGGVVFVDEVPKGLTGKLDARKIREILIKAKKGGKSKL
#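 Assay system: Luciferase/luciferin detection reagent, cell-free biochemical luciferase assay / Also added: ATP substrate / Schedule: 10 min at ambient temperature / Measured by: luminescence measurement of luciferase light output / Benchmarks: low control with PBS replacing ATP, high control enzyme plus ATP without compound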
# APP 5'UTR act: activators of APP 5'UTR luciferase reporter, primary screen, SH-SY5Y cells | SH-SY5Y APP 5'UTR luciferase reporter, luminescence; zero percent = DMSO vehicle wells | activation, % at 2 µM | actives 1% (n = 190,000) | AID 1276, 2008;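 active = activation above a set limit, based on mean plus 3 SD of controls, cut at about 140% in these data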
# FLuc inhib CS: firefly luciferase enzyme inhibitors, primary screen, artefact control for luciferase-based inhibitor screens, biochemical, luminescence, ATPLite. 10 min. inhibition, % at 10 µM. actives 1.5% (n = 200,000). AID 1006, 2008;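 active = inhibition above about 50% when tested at 10 µM, limit read from the data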
# SDO1 yeast rescue: growth rescue of sdo1-depleted yeast, primary screen, S. cerevisiae, bone marrow failure model | S. cerevisiae sdo1-depleted JHY4D growth rescue, OD600 30 h; active compounds read high; pdr5 snq2 efflux-pump mutant strain | z-score at 10 µM | actives 0.21% (n = 140,000);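 active = z-score above 3 at both the 24 hr and the 30 hr optical density reads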;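 note: z-score against mean and SD of all compound wells on the same plate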
# STAT1 act: STAT1 signaling activators, primary screen, cell-based, HTS, luciferase reporter. NIH 3T3 STAT1-luciferase reporter, IFN-gamma, luminescence; 100% = IFN-gamma alone, no compound. AID 932, 2007. activation (% of control), % at 5.5 µM. actives 2.6% (n = 200,000);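 active = activation above the screen-wide mean activation plus 3 SD, cut at about 130% in these data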;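 note: raw ratio to IFN-gamma control signal so 100% means no change and 0% no light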
# * = called active by the depositor; x = no result shown. Most compounds without a hit are left out; they make up all but 4.3% or so of the library.
SMILES,NF-kB expr up,FLuc stim CS,APP 5'UTR act,FLuc inhib CS,SDO1 yeast rescue,STAT1 act
Cc1ccc(C(=O)NC(=S)NCC2CCCO2)cc1 (configuration not stated),2.5,1,31,-1,-0.42,129*
Cc1ccc(-c2cc(C(=O)NCc3ccccn3)c3ccccc3n2)cc1,0.63,0.6,-10,38,-0.74,111
COCCNC(=O)CSc1nc(-c2ccccc2)cs1,1.8,0.9,7,7,-0.17,113
COc1ccc(-c2csc(N)n2)cc1,1.7,0.8,26,17,0.53,119
CNc1nc(-c2ccc3c(c2)CCN3C(=O)c2ccccc2C)cs1,3.8*,0.7,193*,31,x,145*
O=C(Cc1ccccc1)Nc1nonc1NC(=O)c1ccccc1,3.7*,1.1,16,-6,-0.21,92
COc1ccc(-c2noc(-c3ccccc3C(=O)Nc3cccc(OC)c3)n2)cc1,0.52,1,-1,-2,-0.93,98
COc1ccc(-c2nnc(NC(=O)C3CCCO3)s2)cc1 (configuration not stated),1.9,0.7,55,28,-0.3,142*
CCOc1ccc(-c2nnc(-c3ccco3)o2)cc1OCC,1.8,1,15,-1,1.3,125
Cc1ccc(CCN2C(=O)c3ccccc3C2C(=O)NCc2cccnc2)cc1 (configuration not stated),1.2,1.1,25,-9,x,84
Cc1ccc(NC(=O)c2ccc([N+](=O)[O-])cc2Cl)nc1,1.7,0.6,74,41,-0.39,136*
O=C(N/N=C1\CCc2ccccc21)c1ccccc1O,3.8*,0.1,128,90*,-0.74,104
CC(C)=CC(=O)Nc1nnc(C(C)C)s1,2.7,1,100,-3,0.92,145*
CCOC(=O)NN1C(=O)c2ccccc2NC1c1ccc(OC)c(OC)c1 (configuration not stated),1.3,1.1,4,-6,x,103
CC(C)NC(=S)N/N=C/c1ccc2c(c1)OCCO2,1.8,0.2,24,76*,0.14,104
Cc1ccc(-c2nnc(SCc3ccccc3F)o2)cc1,7.3*,0.7,142*,26,-0.82,135*
C=CC(=O)NC(NC(=O)C=C)c1ccc(Br)cc1,3.3*,1,-1,-2,0.72,97
C[C@@]1([C@@H](NC(=O)c2cccs2)c2ccc(-c3ccccc3)cc2)C[C@H]1C1CCCCC1,1.3,1,2,-4,0.12,108
CC(=O)c1cccc(NC(=O)c2ccc(OC3CSC3)cc2)c1,2.1,0.8,17,23,x,112
O=C1c2ccccc2C(=O)N1CC1c2ccccc2CCN1C(=O)CN1CCOCC1 (configuration not stated),1.3,1.1,6,-7,x,94
CCc1ccc(NC(=O)c2onc(C)c2Cl)cc1,6*,0.7,135*,34,0.59,143*
COc1cc(C(=O)Nc2cc(-c3nc4cc(C)ccc4o3)ccc2C)cc(OC)c1OC,1.4,0.5,7,51*,-0.21,118
CC(C)(C)N1CSC(=S)N(Cc2ccccc2)C1,4.5*,1.1,-14,-7,x,99
c1ccc(-c2noc(CN3CCN(c4ccccc4)CC3)n2)cc1,1.1,1.1,x,-8,-0.37,98
O=C(Oc1cccc2c(O)cccc12)c1ccccc1,2.1,1.1,11,-7,-2.1,106
SMILES,NF-kB expr up,FLuc stim CS,APP 5'UTR act,FLuc inhib CS,SDO1 yeast rescue,STAT1 act
COc1ccccc1NC(=O)C/C(N)=N/O,1.1,1,12,-5,1.1,92
Cc1cccc(NC(=O)c2ccc3c(Cl)c4c(nc3c2)CCCC4)n1,0.77,0.2,160*,81*,x,145*
O=C(NC1CCCCCCC1)NC1CCCCC1,2.7,1,12,4,-0.6,132*
Cc1ccc2nc(SCC(=O)N3CCCC3)[nH]c2c1,3.2,0.9,115,5,-0.55,144*
O=C(Nc1nc2ccccc2[nH]1)c1ccc(Br)o1,3.6*,0.3,91,73*,x,144*
COc1cc(OC)cc(-c2nc3cc(C)ccc3o2)c1,6.2*,0.7,114,25,-1.5,158*
COc1ccc(Oc2nnc(C)c3ccccc23)cc1,3.5*,0.9,38,14,0.44,130*
O=C(NNc1nc2ccccc2s1)Nc1ccccc1,1.7,1,115,2,1.4,138*
O=C(/C=C/c1ccc([N+](=O)[O-])cc1)Nc1ncc([N+](=O)[O-])s1,1.4,0.4,221*,61*,x,147*
CCO/C=C/C(O)(CNC(=O)c1ccc(C(C)(C)C)cc1)C(F)(F)F (configuration not stated),1.1,1,18,0,-0.84,107
COc1ccc(CCN2C(=O)CC(Cc3ccc(C)cc3)C2=O)cc1OC (configuration not stated),1,1,9,-5,x,97
CCOC(=O)c1cc2ccc3ccccc3c2s1,3.1,0.8,74,19,-0.74,151*
C#CCSc1nnc(-c2ccc(O)cc2)o1,2.5,0.9,57,12,x,122
CCCOc1ccc(C(=O)Nc2ccccc2[N+](=O)[O-])cc1,x,x,114,x,x,140*
O=C(OCn1nnc2ccccc2c1=O)c1cc(-c2ccccc2)nc2ccccc12,1.2,1,-5,1,-1,104
CNC(=S)N/N=C(\C)c1ccc(N2CCOCC2)cc1,6.3*,0.9,31,14,2.3,98
O=C(CSc1nc2ccccc2c(=O)n1NC(=O)c1ccccc1)c1ccc(Cl)cc1,2,1,158*,-1,-1.3,124
c1ccc2c(Oc3ccc4c(c3)OCO4)nncc2c1,4.3*,0.5,120,47,-0.12,138*
c1ccc(CCc2ccccc2-c2nc(-c3ccccn3)no2)cc1,1.1,1,x,0,-1.2,99
COc1ccccc1Oc1ccc(N/C=C/C(=O)c2ccco2)cc1,5.2*,0.7,72,32,x,143*
COc1ccc(-c2csc(/C=C/c3ccc4c(c3)OCO4)n2)cc1OC,0.91,0.9,6,10,-0.49,101
Cc1ccccc1OCC(=O)Nc1nc2ccccc2[nH]1,2.1,0.2,114,84*,x,136*
CCOc1ccccc1C(=O)NC(CO)C(=O)O (configuration not stated),1.2,1,-4,-3,0.25,108
